The list is not random: actives were taken first. Their share in the collection is about 2%.
ARFGAP1 inhibitor – inhibits rat ARF GTPase activating protein 1 | Q62848 | AID 651572 | Arfgap1-stimulated ARF1 GTP hydrolysis, GDP FP detection | inhibition, % at 16.5 µM | 0.26% of 360,000 active;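 active = inhibition above a per-plate limit, mean inhibition of low control wells plus 3 SD, cut at about 25% in these data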
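System: truncated rat Arfgap1 GAP domain / Benchmarks: high control wells lacking Arfgap1, low control full reaction with DMSO / Times: compound-enzyme preincubation 20 min, reaction 120 min, detection 60 min, 25 °C / Repeats: one replicate per compound / Also added: human ARF1(Δ1-17)-GTP substrate / Measured by: Tracer-displacement fluorescence polarization with EDTA stop, 620/688 nm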
LEDGF integ inh – blocks HIV-1 LEDGF/p75-dependent DNA integration; TR-FRET IN-LEDGF/p75 DNA integration, Eu/Cy5; inhibition, % at 3.7 µM; 0.64% of 370,000 active; AID 743269;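 active = inhibition above the screen-wide mean plus 3 SD, cut at about 13% in these data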;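 also: signal is the Cy5 over europium emission ratio at 671 and 618 nm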
ASAP1 GAP inh – inhibitors of human ASAP1 ArfGAP activity; Q9ULH1; 0.19% of 360,000 active; AID 624377; inhibition, % at 16.5 µM; ASAP1-stimulated ARF1 GTP hydrolysis, GDP FP detection; in the data active = inhibition above about 25%
Target sequence (Q9ULH1 325-724 limits assumed): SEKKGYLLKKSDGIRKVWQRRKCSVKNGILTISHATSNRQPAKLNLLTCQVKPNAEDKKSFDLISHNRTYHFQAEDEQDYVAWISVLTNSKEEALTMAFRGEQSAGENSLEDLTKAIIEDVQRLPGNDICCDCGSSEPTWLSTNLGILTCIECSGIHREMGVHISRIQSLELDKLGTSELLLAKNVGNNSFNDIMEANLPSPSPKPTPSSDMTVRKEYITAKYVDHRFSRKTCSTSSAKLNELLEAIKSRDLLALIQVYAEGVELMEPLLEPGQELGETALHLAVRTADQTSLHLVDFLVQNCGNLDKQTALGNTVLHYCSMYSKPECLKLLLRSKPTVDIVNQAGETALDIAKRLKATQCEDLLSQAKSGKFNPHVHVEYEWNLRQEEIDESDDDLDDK
UHRF1 binding – blocks human UHRF1 binding to methylated DNA | UHRF1 binding to methylated oligo, TR-FRET | inhibition, % at 4.4 µM | 0.75% of 370,000 active | AID 687016;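 also: UHRF1 SRA domain binding a hemimethylated CpG hairpin DNA probe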
MBD2 inh – inhibitors of human MBD2 binding to methylated oligonucleotide; TR-FRET; 0.31% of 370,000 active; AID 686964; Q9UBB5; inhibition, % at 4.4 µM; in the data active = inhibition above about 13%
TDP2 inh – blocks human TDP2 phosphodiesterase activity; O95551; recombinant TDP2, T5PNP hydrolysis, p-nitrophenol absorbance 415 nm; inhibition, % at 12.8 µM; 0.34% of 370,000 active;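 active = inhibition above the mean of all tested compounds plus 3 SD, set per campaign, cut at about 25% in these data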
Target sequence (O95551 whole entry, looked up): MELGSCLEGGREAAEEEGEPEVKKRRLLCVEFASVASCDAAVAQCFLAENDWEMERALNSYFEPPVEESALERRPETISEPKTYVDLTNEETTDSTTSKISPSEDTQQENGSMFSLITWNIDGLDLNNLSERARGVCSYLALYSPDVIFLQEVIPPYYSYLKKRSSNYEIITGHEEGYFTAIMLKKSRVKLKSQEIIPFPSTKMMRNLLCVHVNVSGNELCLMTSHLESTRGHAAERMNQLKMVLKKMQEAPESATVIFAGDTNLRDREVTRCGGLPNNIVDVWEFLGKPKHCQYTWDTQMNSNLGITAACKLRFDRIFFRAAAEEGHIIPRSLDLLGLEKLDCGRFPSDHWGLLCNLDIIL
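System – recombinant human TDP2 · Amount – 120 nM TDP2 per well · Buffer or medium – Mg2+-containing Tris-HCl buffer, pH 7.5 · Reagent – T5PNP substrate, 5 mM · Dosing – 12.8 µM single point, 1% DMSO · Incubation – 2 h at 37 °C · Measured by – epi absorbance · Read-out basis – percent inhibition · Benchmarks – high control without enzyme, low control DMSO plus TDP2 · Repeats – singlicate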
UHRF1 ctr MBD2 – UHRF1 methyl-oligo binding inhibition as MBD2 counter-screen; shares compounds with MBD2 inh; UHRF1 binding to methylated oligonucleotide, TR-FRET; inhibition, % at 4.4 µM; 25% of 1,000 active;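 also: UHRF1 SRA domain binding a labeled hemimethylated CpG hairpin DNA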
MBD2 confirm – confirmation of human MBD2-DBD methylated oligonucleotide binding inhibitors. shares compounds with MBD2 inh. AID 720531. inhibition, % at 4.4 µM. TR-FRET MBD2-DBD binding to methylated oligonucleotide. 26% of 1,000 active; in the data active = inhibition above about 14%
Large screens that a line does not name were inactive (follow-up assays come after a bar, where shown). Rule as the data show it, unless noted: active = inhibition above about 21%; inactive = the rest.

Cc1ccc(NC(=O)C2CCCN2S(=O)(=O)c2cccnc2)c(C)c1 (centres undefined)	none (no result: ARFGAP1 inhibitor, ASAP1 GAP inh)
C=CC[C@@H](CC(=O)NCCO)C(=O)N[C@H](C)COC(=O)[C@@H](CC=C)Cc1ccc(F)cc1	MBD2 inh 53 | UHRF1 ctr MBD2 inactive | MBD2 confirm inactive
C[C@H]1CN([C@@H](C)CO)C(=O)CCCn2nncc2CO[C@H]1CN(C)S(=O)(=O)c1ccc(-n2cccn2)cc1	MBD2 inh 16.3 | UHRF1 ctr MBD2 inactive | MBD2 confirm inactive
O=C(Nc1cccc([N+](=O)[O-])c1)Nc1cccc([N+](=O)[O-])c1	none
CCOC(=O)C1=NOC(C(=O)Nc2cc(C)cc(C)c2)(C(=O)C2CC2)C1 (centres undefined)	none (no result: ARFGAP1 inhibitor, ASAP1 GAP inh)
CC(C)Oc1cccc(-c2n[nH]c(=S)n2N=Cc2ccc(OCc3ccccc3)cc2)c1	none (no result: ARFGAP1 inhibitor, ASAP1 GAP inh)
O=C(O)Cc1ccc(-n2cccc2)cc1	UHRF1 binding 30.1, MBD2 inh 13.5 | UHRF1 ctr MBD2 57.2 | MBD2 confirm 27.9
COc1ccc(-c2nnc3c4ccccc4c(C)nn23)cc1S(=O)(=O)N1CCN(CCO)CC1	none
O=C1COc2ccc(C(=O)COC(=O)/C=C/c3ccc(Br)o3)cc2N1	LEDGF integ inh 24.1, UHRF1 binding 45.6, MBD2 inh 18.8 | UHRF1 ctr MBD2 43.8 | MBD2 confirm 32.4
CCC(=O)c1ccc(OCC(=O)OC(C)C(=O)NCc2ccc3c(c2)OCO3)cc1 (centres undefined)	MBD2 inh 79 | UHRF1 ctr MBD2 inactive | MBD2 confirm inactive
CC(=O)Nc1nc(-c2ccccc2)ns1	MBD2 inh 13 | UHRF1 ctr MBD2 inactive | MBD2 confirm inactive
CCCSC1=N/C(=C\c2ccc([N+](=O)[O-])o2)C(=O)S1	LEDGF integ inh 35, UHRF1 binding 52, MBD2 inh 19 | UHRF1 ctr MBD2 21 | MBD2 confirm inactive
c1ccc(SC23CC4CC(CC(C4)C2)C3)nc1	MBD2 inh 13.2 | UHRF1 ctr MBD2 inactive | MBD2 confirm inactive
COc1ccc(/C=N\NC(=S)SCN2C(=O)C3CCC(C)(C2=O)C3(C)C)cc1 (centres undefined)	MBD2 inh 47.7 | UHRF1 ctr MBD2 inactive | MBD2 confirm inactive
Cc1ccc(NC(=O)CCOc2ccccc2)cc1	MBD2 inh 59.1 | UHRF1 ctr MBD2 inactive | MBD2 confirm inactive
C[C@H](NS(=O)(=O)c1ccccc1F)C(=O)OCC(=O)N1CCc2ccccc21	MBD2 inh 17.2 | UHRF1 ctr MBD2 inactive | MBD2 confirm inactive
Cn1cc(C(=O)NCC(=O)Nc2ccccc2Br)cn1	none
O=C(CCc1ccccc1)N[C@H]1/C(=N/O)CCC[C@]12C(=O)N(Cc1ccccc1)c1ccccc12	none (no result: ARFGAP1 inhibitor, ASAP1 GAP inh)
Cc1ccc(C(=O)NC2CCS(=O)(=O)C2)cc1S(=O)(=O)N1CCCC1 (centres undefined)	MBD2 inh 17.0 | UHRF1 ctr MBD2 inactive | MBD2 confirm inactive
COC(=O)[C@]12C[C@H](CC(=O)N3CCSCC3)C(=O)N(CCc3ccc(OC)c(OC)c3)C1=C[C@H](C(C)(C)C)O[C@@H]2C	none (no result: ARFGAP1 inhibitor, ASAP1 GAP inh)
CCOc1ccc(NC(=O)CN2CCCC2c2cccs2)cc1S(=O)(=O)N1CCCC1 (centres undefined)	MBD2 inh 41.8 | UHRF1 ctr MBD2 inactive | MBD2 confirm inactive
COCCNC[C@@]12CO[C@H](c3ccc(Cl)cc3)N1[C@@H](c1ccc(Cl)cc1)SC2	none (no result: ARFGAP1 inhibitor, ASAP1 GAP inh)
Cc1ccc(CNC(=O)CCS(=O)(=O)c2cc3c(cc2Br)CCN3C(=O)C2CC2)o1	none (no result: ARFGAP1 inhibitor, ASAP1 GAP inh)
CC(C)C[C@H]1CN(CCCC[C@H]2CNC(=O)C(=O)N2CCc2ccccc2)C(=O)C(=O)N1CCc1ccc(O)cc1	none
O=C(NCC(c1ccccc1)c1ccccc1)[C@H](Cc1c[nH]c2ccccc12)NC1(C(=O)NC2CCCCC2)CCC1	none (no result: ARFGAP1 inhibitor, ASAP1 GAP inh)
COCCn1c(N)c(N(Cc2ccccc2)C(=O)c2ccc3ccccc3c2)c(=O)[nH]c1=O	UHRF1 binding 26, MBD2 inh 13 | UHRF1 ctr MBD2 inactive | MBD2 confirm inactive
CN(C)CC(=O)N[C@@H]1C[C@@H]2O[C@@H](CO)CC[C@@H]2O[C@@H]1CCc1ccc(C#Cc2ccccc2)cc1	none (no result: ARFGAP1 inhibitor, ASAP1 GAP inh)
OC[C@@H](O)C(O)[C@@H](O)CO (some centres undefined)	MBD2 inh 22 | UHRF1 ctr MBD2 inactive | MBD2 confirm inactive
CCN(CC(=O)Nc1ccc2c(c1)OCCO2)CC(=O)Nc1ccc(C)c([N+](=O)[O-])c1	none
Cc1csc(NC(=O)c2ccc(COc3ccc(Cl)c(Cl)c3)o2)n1	none (no result: ARFGAP1 inhibitor, ASAP1 GAP inh)
COc1cccc(N(CC(=O)NCCSc2ccccc2)S(C)(=O)=O)c1	none
O=C(c1ccc(S(=O)(=O)N2CCC(c3nc4ccccc4[nH]3)CC2)cc1)N1CCOCC1	UHRF1 binding 22, MBD2 inh 14 | UHRF1 ctr MBD2 inactive | MBD2 confirm inactive
CS(=O)(=O)Nc1cccc(NC(=O)c2ccc(-n3ccnc3)c3ccoc23)c1	MBD2 inh 14.2 | UHRF1 ctr MBD2 inactive | MBD2 confirm inactive
COc1ccccc1NC(=O)OCCCN1CCC2(CCC(C)CC2)C1=O (centres undefined)	none (no result: ARFGAP1 inhibitor, ASAP1 GAP inh)
OCC[C@H]1C[C@H](O)[C@@H](O)[C@@]2(OCc3ccccc32)O1	none
COc1ccc(/C=N/Nc2cc(N3CCOCC3)ncn2)c(OC)c1	none
O=C(COC(=O)c1cc2c(s1)CCC2)Nc1ccc(F)cc1	UHRF1 binding 27.5, MBD2 inh 14.9 | UHRF1 ctr MBD2 32.0 | MBD2 confirm 19.3
COc1cccc(N=Nc2c(C)[nH]n(-c3ccccc3)c2=O)c1	none
COC(=O)c1cn(C(=O)OC)c2ccccc12	none
COc1ccc(NC(=O)[C@@H]2CC=C[C@@H]3CCN(C4CCCCC4)C(=O)[C@@H]32)cc1	MBD2 inh 63.6 | UHRF1 ctr MBD2 inactive | MBD2 confirm inactive
Cc1ccccc1-c1nc2ccccc2c(=O)n1/N=C/c1ccc([N+](=O)[O-])cc1	MBD2 inh 15 | UHRF1 ctr MBD2 inactive | MBD2 confirm inactive
O=C(NCCc1c[nH]c2ccccc12)OCc1cn(Cc2cc(F)cc(F)c2)nn1	none (no result: ARFGAP1 inhibitor, ASAP1 GAP inh)
O=C(CCS(=O)(=O)c1cc2c(cc1Cl)NC(=O)CO2)NCCc1ccccc1	MBD2 inh 31.3 | UHRF1 ctr MBD2 inactive | MBD2 confirm inactive
COC(=O)[C@]12C[C@H](CC(=O)N3CCN(C(=O)c4ccco4)CC3)C(=O)N(Cc3cccc4ccccc34)C1=C[C@H](C1CCCC1)O[C@@H]2C	none (no result: ARFGAP1 inhibitor, ASAP1 GAP inh)
O=C(OCC#CCSc1nnc(-c2cccc3ccccc23)o1)c1ccc(F)c(F)c1	none (no result: ARFGAP1 inhibitor, ASAP1 GAP inh)
COC(=O)[C@]12C[C@H](CC(=O)NCCCN3CCCC3=O)C(=O)N(Cc3ccc(Cl)cc3Cl)C1=C[C@H](C1CCCC1)O[C@@H]2C	MBD2 inh 14.9 (no result: ARFGAP1 inhibitor, ASAP1 GAP inh) | UHRF1 ctr MBD2 inactive | MBD2 confirm inactive
CN1CCC(N2CCN(C3CN(Cc4cn(Cc5cccc(C(F)(F)F)c5)nn4)S(=O)(=O)C3)CC2)CC1 (centres undefined)	UHRF1 binding 22.7, MBD2 inh 14.5 | UHRF1 ctr MBD2 inactive | MBD2 confirm inactive
